{"source": "ChEMBL document CHEMBL4732105", "about": "“First orally bioavailable prodrug of proteolysis targeting chimera (PROTAC) degrades cyclin-dependent kinases 2/4/6 in vivo” (Eur J Med Chem, 2021)", "key": {"[1]": {"molecular_target": "Protein cereblon/Cyclin-dependent kinase 2 (Homo sapiens) (UniProt P24941+Q96SW2)", "assay": "Protac activity at CRBN/CDK2 in human A-375 cells assessed as induction of CDK2 protein degradation after 12 hrs by Western blot analysis", "format": "cell-based", "settings": "dose 62.5-1000 nM", "in_short": "(§1)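 B16F10 and A375 cells treated with DMSO or serial dilutions of compound for 12 h (concentration series), or for the indicated times (time course). CDK2, CDK4 and CDK6 protein levels determined by western blot.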"}, "B16-F10 [2]": {"test_system": "B16-F10", "assay": "Induction of apoptosis in mouse B16F10 cells assessed as late apoptotic cells at 125 nM incubated for 48 hrs by Annexin V-FITC/PI staining based flow cytometry (reference value: 0.551%)", "format": "functional"}, "A-375 [3]": {"test_system": "A-375", "assay": "Induction of apoptosis in human A-375 cells assessed as decrease in Bcl-2 level upto 2000 nM incubated for 48 hrs by Western blot analysis", "format": "functional, cell-based", "settings": "dose nM <=2000, time 48.0 hrs", "in_short": "(§2)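 A375 and B16F10 cells incubated with compound for 48 h. Cleaved caspase-3, cleaved PARP, total P53, Bcl-2 and Bax measured by western blot.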"}, "B16-F10 [4]": {"test_system": "B16-F10", "assay": "Induction of cell cycle arrest in mouse B16-F10 cells assessed as accumulation at G1 phase at 25 uM incubated for 48 hrs by propidium iodide staining based flow cytometry (reference value: 52.59%)", "format": "functional"}, "B16-F10 [5]": {"test_system": "B16-F10", "assay": "Induction of apoptosis in mouse B16F10 cells assessed as early apoptotic cells at 250 nM incubated for 48 hrs by Annexin V-FITC/PI staining based flow cytometry (reference value: 3.52%)", "format": "functional"}, "[6]": {"assay": "Tmax in Sprague-Dawley rat at 200 mg/kg, po", "format": "ADME, organism-based", "settings": "in vivo", "in_short": "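SD rats, n = 3, single dose of prodrug: IV by tail vein at 10 mg/Kg, or PO at 200 mg/Kg. Plasma levels of prodrug and released active degrader followed over 0–12 h. Parameters derived by a non-compartmental model.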"}, "[7]": {"molecular_target": "Protein cereblon/Cyclin-dependent kinase 4 (Homo sapiens) (UniProt P11802+Q96SW2)", "sequence (P11802 2-303 limits assumed)": "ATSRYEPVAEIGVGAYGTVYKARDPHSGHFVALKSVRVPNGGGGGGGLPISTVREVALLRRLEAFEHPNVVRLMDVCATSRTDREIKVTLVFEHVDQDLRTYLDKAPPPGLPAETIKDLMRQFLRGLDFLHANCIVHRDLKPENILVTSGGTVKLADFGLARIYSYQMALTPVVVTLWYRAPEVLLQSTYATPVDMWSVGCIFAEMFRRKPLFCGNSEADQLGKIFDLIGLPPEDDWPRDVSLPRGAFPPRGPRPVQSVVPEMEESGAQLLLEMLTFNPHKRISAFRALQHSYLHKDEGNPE", "sequence (Q96SW2 whole entry partner)": "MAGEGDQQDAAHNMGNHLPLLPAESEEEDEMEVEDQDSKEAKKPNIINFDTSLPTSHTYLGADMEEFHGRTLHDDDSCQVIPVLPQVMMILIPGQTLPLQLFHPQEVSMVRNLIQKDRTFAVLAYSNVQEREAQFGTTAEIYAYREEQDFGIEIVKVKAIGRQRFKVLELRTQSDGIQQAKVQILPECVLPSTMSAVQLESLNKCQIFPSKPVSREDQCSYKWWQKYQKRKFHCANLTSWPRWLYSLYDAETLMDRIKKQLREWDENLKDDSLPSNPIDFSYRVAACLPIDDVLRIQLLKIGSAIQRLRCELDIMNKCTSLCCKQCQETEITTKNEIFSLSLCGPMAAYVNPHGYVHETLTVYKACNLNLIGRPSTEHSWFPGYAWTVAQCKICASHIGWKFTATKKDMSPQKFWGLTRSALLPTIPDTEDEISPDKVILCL", "assay": "Protac activity at CRBN/CDK4 in human A-375 cells assessed as induction of CDK4 protein degradation at 1000 nM by Western blot analysis", "format": "cell-based", "settings": "time hrs <=12, TDE = time-dependent effect", "in_short": "as §1"}, "A-375 [8]": {"test_system": "A-375", "assay": "Induction of apoptosis in human A-375 cells assessed as increase in bax level upto 2000 nM incubated for 48 hrs by Western blot analysis", "format": "functional, cell-based", "settings": "dose nM <=2000, time 48.0 hrs", "in_short": "as §2"}, "[9]": {"molecular_target": "Protein cereblon/Cyclin-dependent kinase 6 (Mus musculus) (UniProt Q8C7D2+Q64261)", "sequence (Q64261 whole entry, looked up)": "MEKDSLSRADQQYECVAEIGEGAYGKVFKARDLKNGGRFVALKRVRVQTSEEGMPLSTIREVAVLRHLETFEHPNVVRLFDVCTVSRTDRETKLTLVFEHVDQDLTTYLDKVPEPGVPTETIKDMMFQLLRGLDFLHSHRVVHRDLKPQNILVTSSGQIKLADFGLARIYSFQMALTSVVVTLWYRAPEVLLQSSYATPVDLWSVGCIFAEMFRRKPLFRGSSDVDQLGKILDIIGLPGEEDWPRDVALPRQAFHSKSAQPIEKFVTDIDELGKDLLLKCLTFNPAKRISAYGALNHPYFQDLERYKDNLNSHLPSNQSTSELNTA", "sequence (Q8C7D2 whole entry, looked up)": "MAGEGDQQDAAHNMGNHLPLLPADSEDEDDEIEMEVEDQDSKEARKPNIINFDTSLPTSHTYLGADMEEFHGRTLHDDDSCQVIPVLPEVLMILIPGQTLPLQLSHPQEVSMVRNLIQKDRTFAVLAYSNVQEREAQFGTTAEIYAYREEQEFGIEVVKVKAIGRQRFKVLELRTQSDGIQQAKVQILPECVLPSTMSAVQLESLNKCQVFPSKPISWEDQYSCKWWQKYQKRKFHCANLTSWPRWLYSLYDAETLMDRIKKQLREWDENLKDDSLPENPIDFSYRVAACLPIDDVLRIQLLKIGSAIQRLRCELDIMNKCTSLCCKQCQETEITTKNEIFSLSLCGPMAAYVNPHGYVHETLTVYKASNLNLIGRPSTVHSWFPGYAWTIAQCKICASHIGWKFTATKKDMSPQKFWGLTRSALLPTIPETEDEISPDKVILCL", "assay": "Protac activity at CRBN/CDK6 in mouse B16F10 cells assessed as induction of CDK6 protein degradation at 500 nM by Western blot analysis", "format": "cell-based", "settings": "B16-F10, time hrs <=12, TDE = time-dependent effect", "in_short": "as §1"}, "A-375 [10]": {"test_system": "A-375", "assay": "Induction of apoptosis in human A-375 cells assessed as viable cells at 1000 nM incubated for 48 hrs by Annexin V-FITC/PI staining based flow cytometry (reference value: 93.3%)", "format": "functional", "settings": "read-out: Activity"}, "B16-F10 [11]": {"test_system": "B16-F10", "assay": "Induction of apoptosis in mouse B16F10 cells assessed as late apoptotic cells at 500 nM incubated for 48 hrs by Annexin V-FITC/PI staining based flow cytometry (reference value: 0.551%)", "format": "functional"}, "A-375 [12]": {"test_system": "A-375", "assay": "Induction of apoptosis in human A-375 cells assessed as early apoptotic cells at 500 nM incubated for 48 hrs by Annexin V-FITC/PI staining based flow cytometry (reference value: 2.82%)", "format": "functional"}, "A-375 [13]": {"test_system": "A-375", "assay": "Induction of cell cycle arrest in human A-375 cells assessed as accumulation at G0/G1 phase upto […] incubated for 48 hrs by propidium iodide staining based flow cytometry", "format": "functional", "in_short": "(§3)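 Tumor cells incubated 48 h in complete medium with compound or DMSO at various concentrations, stained with propidium iodide, and DNA content read by flow cytometry. G0/G1, S and G2/M fractions reported; mean ± SD, n = 3, Student's t-test.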"}, "B16-F10 [14]": {"test_system": "B16-F10", "assay": "Induction of cell cycle arrest in mouse B16-F10 cells assessed as accumulation at G1 phase at 50 uM incubated for 48 hrs by propidium iodide staining based flow cytometry (reference value: 52.59%)", "format": "functional"}, "B16-F10 [15]": {"test_system": "B16-F10", "assay": "Induction of apoptosis in mouse B16F10 cells assessed as necrotic cells at 125 nM incubated for 48 hrs by Annexin V-FITC/PI staining based flow cytometry (reference value: 0.21%)", "format": "functional"}, "[16]": {"molecular_target": "T1, Protein cereblon/Cyclin-dependent kinase 2 (Mus musculus) (UniProt P97377+Q8C7D2)", "T1 sequence (Q8C7D2 whole entry, looked up, other chains not shown)": "as the sequence (Q8C7D2 whole entry, looked up) above", "assay": "Protac activity at CRBN/CDK2 in mouse B16F10 cells assessed as induction of CDK2 protein degradation at 100 nM for 6 hrsin presence of Ribociclib by Western blot analysis", "format": "cell-based", "settings": "B16-F10, time 6.0 hrs"}, "A-375 [17]": {"test_system": "A-375", "assay": "Cytotoxicity against human A375 cells assessed as reduction in cell viability after 72 hrs by MTT assay", "format": "functional, cell-based", "settings": "A-375, 72 h", "in_short": "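Cells exposed to compound for 72 h and viability read by MTT; IC50 from three independent experiments.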"}, "B16-F10 [18]": {"test_system": "B16-F10", "assay": "Induction of apoptosis in mouse B16F10 cells assessed as viable cells at 125 nM incubated for 48 hrs by Annexin V-FITC/PI staining based flow cytometry (reference value: 95.9%)", "format": "functional", "settings": "read-out: Activity"}, "B16-F10 [19]": {"test_system": "B16-F10", "assay": "Induction of apoptosis in mouse B16F10 cells assessed as viable cells at 250 nM incubated for 48 hrs by Annexin V-FITC/PI staining based flow cytometry (reference value: 95.9%)", "format": "functional", "settings": "read-out: Activity"}, "B16-F10 [20]": {"test_system": "B16-F10", "assay": "Induction of cell cycle arrest in mouse B16-F10 cells assessed as accumulation at G2 phase at 50 uM incubated for 48 hrs by propidium iodide staining based flow cytometry (reference value: 18.22%)", "format": "functional"}, "A-375 [21]": {"test_system": "A-375", "assay": "Induction of apoptosis in human A-375 cells assessed as viable cells at 250 nM incubated for 48 hrs by Annexin V-FITC/PI staining based flow cytometry (reference value: 93.3%)", "format": "functional", "settings": "read-out: Activity"}, "[22]": {"molecular_target": "T1, Protein cereblon/Cyclin-dependent kinase 2 (Mus musculus)", "assay": "Protac activity at CRBN/CDK2 in mouse B16F10 cells assessed as induction of CDK2 protein degradation after 12 hrs by Western blot analysis", "format": "cell-based", "settings": "B16-F10, dose 62.5-1000 nM", "in_short": "as §1"}, "A-375 [23]": {"test_system": "A-375", "assay": "Induction of cell cycle arrest in human A-375 cells assessed as accumulation at G1 phase at 1000 uM incubated for 48 hrs by propidium iodide staining based flow cytometry (reference value: 58.26%)", "format": "functional", "in_short": "as §3"}, "[24]": {"molecular_target": "T2, Protein cereblon/Cyclin-dependent kinase 4 (Mus musculus) (UniProt P30285+Q8C7D2)", "T2 sequence (P30285 whole entry, looked up)": "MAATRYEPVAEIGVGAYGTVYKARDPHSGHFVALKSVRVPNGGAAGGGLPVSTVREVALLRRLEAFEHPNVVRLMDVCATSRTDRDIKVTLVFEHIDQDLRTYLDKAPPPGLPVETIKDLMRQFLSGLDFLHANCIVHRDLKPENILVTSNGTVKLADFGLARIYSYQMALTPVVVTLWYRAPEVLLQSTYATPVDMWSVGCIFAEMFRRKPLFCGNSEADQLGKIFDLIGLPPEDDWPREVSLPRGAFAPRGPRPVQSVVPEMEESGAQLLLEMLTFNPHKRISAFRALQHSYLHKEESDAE", "T2 sequence (Q8C7D2 whole entry, looked up)": "as the sequence (Q8C7D2 whole entry, looked up) above", "assay": "Protac activity at CRBN/CDK4 in mouse B16F10 cells assessed as induction of CDK4 protein degradation at 500 nM by Western blot analysis", "format": "cell-based", "settings": "B16-F10, time hrs <=12, TDE = time-dependent effect", "in_short": "as §1"}, "A-375 [25]": {"test_system": "A-375", "assay": "Induction of apoptosis in human A-375 cells assessed as necrotic cells at 500 nM incubated for 48 hrs by Annexin V-FITC/PI staining based flow cytometry (reference value: 0.602%)", "format": "functional"}, "[26]": {"molecular_target": "T2, Protein cereblon/Cyclin-dependent kinase 4 (Mus musculus)", "assay": "Protac activity at CRBN/CDK4 in mouse B16F10 cells assessed as induction of CDK4 protein degradation at 100 nM for 6 hrs in presence of proteasome inhibitor MG132 by Western blot analysis", "format": "cell-based", "settings": "B16-F10", "in_short": "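B16F10 cells pre-treated 2 h with DMSO, pomalidomide (10 μM), MG132 (20 μM) or a parent CDK ligand, then exposed to 100 nM degrader for 6 h. CDK2/4/6 protein levels read by western blot.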"}}, "note": "Calls of active or inactive are those of the source. No cut-off for these calls is given here.", "data": [{"smiles": "CN(C)C(=O)c1cc2cnc(Nc3ccc(C(=O)NCCCCCCNc4cccc5c4C(=O)N(C4CCC(=O)NC4=O)C5=O)cc3)nc2n1C1CCCC1", "note": "(stereo unspecified)", "values": [{"measurement": "Activity", "setting": "[1]", "result": "Dose-dependent effect"}, {"measurement": "Activity", "setting": "B16-F10 [2]", "result": 6.5, "unit": "%"}, {"measurement": "Activity", "setting": "A-375 [3]", "result": "Active"}, {"measurement": "Activity", "setting": "B16-F10 [4]", "result": 49.67, "unit": "%"}, {"measurement": "Activity", "setting": "B16-F10 [5]", "result": 70.3, "unit": "%"}, {"measurement": "Tmax", "setting": "[6]", "result": 15, "unit": "min"}, {"measurement": "Activity", "setting": "[7]", "result": "Tde"}, {"measurement": "Activity", "setting": "A-375 [8]", "result": "Active"}, {"measurement": "Activity", "setting": "[9]", "result": "Tde"}, {"measurement": "viability at 1 µM", "setting": "A-375 [10]", "result": 55.2, "unit": "%"}, {"measurement": "Activity", "setting": "B16-F10 [11]", "result": 1.63, "unit": "%"}, {"measurement": "Activity", "setting": "A-375 [12]", "result": 9.59, "unit": "%"}, {"measurement": "Activity", "setting": "A-375 [13]", "result": "Active"}, {"measurement": "Activity", "setting": "B16-F10 [14]", "result": 49.54, "unit": "%"}, {"measurement": "Activity", "setting": "B16-F10 [15]", "result": 0.289, "unit": "%"}, {"measurement": "Activity", "setting": "[16]", "result": "Active"}, {"measurement": "IC50", "setting": "A-375 [17]", "result": 166, "unit": "nM"}, {"measurement": "viability at 0.125 µM", "setting": "B16-F10 [18]", "result": 86.1, "unit": "%"}, {"measurement": "viability at 0.25 µM", "setting": "B16-F10 [19]", "result": 23.4, "unit": "%"}, {"measurement": "Activity", "setting": "B16-F10 [20]", "result": 22.66, "unit": "%"}, {"measurement": "viability at 0.25 µM", "setting": "A-375 [21]", "result": 90.5, "unit": "%"}, {"measurement": "Activity", "setting": "[22]", "result": "Dose-dependent effect"}, {"measurement": "Activity", "setting": "A-375 [23]", "result": 74.09, "unit": "%"}, {"measurement": "Activity", "setting": "[24]", "result": "Tde"}, {"measurement": "Activity", "setting": "A-375 [25]", "result": 0.153, "unit": "%"}, {"measurement": "Activity", "setting": "[26]", "result": "inactive"}]}]}
